The source made the active and inactive calls. The rule behind the calls is not given here.
Key:
[1] = Inhibition of advanced glycation end product formation assessed as protection of reactive primary amines by measuring increase in primary amine level at 100 uM incubated for 7 days using BSA and glycolaldehyde by TNBSA assay; type: physicochemical; conditions: 168 h
Method in brief: (§1)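 BSA was modified with glycolaldehyde in the presence of 2-AIs. Total primary amines were quantified by TNBSA, independent of fluorescence. Protection appears as preserved free amines relative to GO-modified BSA, with basal free-amine level of BSA before GO/2-AI treatment as reference. DMSO and PBS served as vehicle controls, with aminoguanidine as comparator.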

[2] = Inhibition of advanced glycation end product formation assessed as protection of reactive primary amines by measuring increase in primary amine level at 100 uM incubated for 7 days using BSA and glycolaldehyde by TNBSA assay relative to control BSA; type: physicochemical; parameters: scale not given: the % may be the effect or the level left; conditions: 168 h; method in brief: as §1
[3] = Induction of breaking of pre-formed carboxymethyl lysine-enriched advanced glycation end product formation using BSA and glyoxylic acid assessed as increase in primary amine content at 400 uM after 24 hrs by TNBSA assay relative to BSA alone
Method in brief: (§2)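 CML-enriched AGE-BSA was pre-formed from 50 mg/mL BSA and 25 mM glyoxylic acid with sodium cyanoborohydride over 48 h, then purified by dialysis. The glycated protein was exposed to 2-AIs for 24 h. Free primary amines were quantified by TNBSA and compared with untreated CML-BSA. DMSO and PBS served as vehicle controls, with aminoguanidine as reference.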

[4] = Induction of breaking of pre-formed carboxymethyl lysine-enriched advanced glycation end product formation using BSA and glyoxylic acid assessed as increase in primary amine content at 400 uM after 24 hrs by TNBSA assay relative to pre-formed CML-enriched AGE; method in brief: as §2
[5] = Induction of breaking of pre-formed carboxymethyl lysine-enriched advanced glycation end product formation using BSA and glyoxylic acid assessed as increase in primary amine content at 400 uM after 24 hrs by TNBSA assay relative to 4,4'-(butane-1,4-diyl)bis(1H-imidazol-2-amine) dihydrochloride
[6] = Inhibition of advanced glycation end product formation using BSA and glycolaldehyde at 400 uM by standard fluorescence based assay; type: physicochemical
[7] = Inhibition of advanced glycation end product formation using BSA and glycolaldehyde at 40 uM by standard fluorescence based assay; type: physicochemical
[8] = Inhibition of advanced glycation end product formation assessed as protection of reactive primary amines by measuring primary amine reduction using BSA and glycolaldehyde by TNBSA assay; type: physicochemical; parameters: scale not given: the % may be the effect or the level left; method in brief: as §1
[9] = Induction of breaking of pre-formed advanced glycation end product formation using BSA assessed as restoration of glycated -BSA primary amine content after 24 hrs by TNBSA assay

| SMILES | inhibition (INH) [1] | Activity [3] | Activity [4] | Activity [5] | further results |
| --- | --- | --- | --- | --- | --- |
| NCCCCc1c[nH]c(N)n1 | Active | 52.5% | 97.9% | 64.5% | Activity [2]: 44.6% |
| N=C(N)NCCCc1c[nH]c(N)n1 | Active |  |  |  |  |
| N=C(N)NN |  | inactive | inactive | inactive |  |
| Nc1nc(Cc2c[nH]cn2)c[nH]1 | Active |  |  |  |  |
| Nc1nc(CCCCc2c[nH]c(N)n2)c[nH]1 | Active |  |  |  | inhibition (INH) [6]: 44.6%; inhibition (INH) [7]: 5.6%; Activity [8]: 3.6%; Activity [9]: 78.9% |
| Nc1nc(Cc2c[nH]c3ccccc23)c[nH]1 | Active |  |  |  |  |
| Nc1nc(Cc2ccc(O)cc2)c[nH]1 | Active |  |  |  |  |
| NCCCc1c[nH]c(N)n1 | Active | 67.5% | 110% | 79.4% |  |

Source: ChEMBL document CHEMBL3621175, “Second generation 2-aminoimidazole based advanced glycation end product inhibitors and breakers” (Bioorg Med Chem Lett, 2015)
